Assay outcomes as filed in PubChem BioAssay.
A selection: hits, their analogues and other compounds. The true share with any hit is near 4.8%.
CSC inhib – cancer stem cell inhibition. cancer stem cell-like cells viability, luminescence. inhibition, % at 7.5 µM. 300,000 tested, 1.1% active; in the data active means inhibition above about 75%; inconclusive means no clear call, values can overlap the other calls; tested in HMLE shEcad cells
T cruzi repl – T. cruzi replication inhibition | T. cruzi beta-gal in NIH3T3, luminescence, 90 h | inhibition, % (concentration not given with the values) | AID 1885 | 300,000 tested, 1.4% active;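 active means mean inhibition across valid replicates above about 55%, limit read from the data; inconclusive means mean below that limit but half or more replicates reach it; inactive means mean below it, under half of replicates reach it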;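 further: signal also drops with host cell toxicity which is not excluded here; 0% = plate median of DMSO wells and 100% = zero luminescence signal; higher percent means less beta-gal luminescence so fewer parasites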
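Read-out: Parasite load inhibition, % | Test system: Mouse NIH/3T3 fibroblasts infected with β-gal-expressing T. cruzi Tulahuen C4 | Amount: 5,000 cells/well | Medium: DMEM, 2% fetal bovine serum | Signal: GalScreen β-gal luminescence, detergent lysis, 60 min | Timing: 3 h attach, ≥90 h co-culture | Also added: Tulahuen C4 trypomastigotes, 5000/well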
WT yeast gro inh – growth inhibition of WT yeast, mitochondrial fusion screen; mitochondrial fusion phenotypic screen, WT strain; inhibition, % at 10 µM; 190,000 tested, 2.1% active; AID 1362; in the data active means inhibition above about 58%; tested in S. cerevisiae
Efflux pump inh – antifungal efflux pump inhibition, Nile Red retention. S. cerevisiae Candida pump triplex. inhibition, % at 10 µM. 330,000 tested, 0.44% active. AID 485275;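 active means plate passing quality check with inhibition over a set limit, or well fluorescence over plate mean plus 4 SD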;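 further: Nile Red retained in pooled yeast measured as flow cytometry median fluorescence; 0% = buffer negative control and 100% = Enniatin B positive control; higher means more Nile Red kept so more efflux inhibition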
SUMO Mot1 rescue – SUMOylation pathway inhibition by Mot1-301 growth rescue; S. cerevisiae Mot1-301 growth rescue, ATP luminescence, 38.5C; percent above DMSO median, 100 means doubled; growth rescue, % at 18.8 µM; 320,000 tested, 1% active;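 active means every valid replicate shows activation above 250% relative to neutral control wells; inactive means the rest, any valid replicate at or below 250%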;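 further: OY570 slx delta 5 strain wells were the positive control but not used for scaling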
Beta cell apopt – beta cell apoptosis inhibition; INS-1E cytokine-induced death, ATP luminescence, 48 h; percent of positive-control rescue, neutral wells zero; protection from apoptosis, % (no concentration beside the values); 300,000 tested, 0.8% active; AID 435005;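 active means Every replicate reaches about 75%, or at least half do and their mean reaches it too, limit read from the data; inconclusive means At least half of replicates reach the limit but their mean does not; inactive means Under half of replicates reach the limit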;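 further: 0% = cytokine-treated negative control wells and 100% = positive control rescue; higher means more ATP so stronger rescue from cytokine killing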
Mot1 SUMO dose – yeast SUMO pathway inhibition in dose response; shares compounds with SUMO Mot1 rescue; S. cerevisiae Mot1-301 galactose growth, ATP luminescence, 24 h; -100 = growth of slx-deleted rescue strain; AID 493004; growth activity, percent, % at 42 µM; 2,300 tested, under 10 active;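 active means Signal drops as the depositor expects, and the fitted half-maximal dose is no more than ten times the top valid tested dose; inconclusive means Poor fit, or a flat curve whose signal drops by 30% to 70%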;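 further: more negative values mean stronger growth rescue toward the control strain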
* hit, by the source's call; ? = inconclusive; nt = no result shown; + = active, no number; ! = a repeat was not active; [ ] = dose if it differs, or a comment.

SMILES	CSC inhib	T cruzi repl	WT yeast gro inh	Efflux pump inh	SUMO Mot1 rescue	Beta cell apopt	Mot1 SUMO dose
Cc1ccccc1Nc1nc(N)nc(CSc2nc3ccccc3s2)n1	-3	1	47	0	4	-1	nt
Cc1ccccc1C(=O)N(C)c1ccccc1C(=O)NCc1ccccc1	-7	0	nt	-2	-6	-6	nt
COc1ccccc1N1C(=O)c2ccccc2NC1c1cc(OC)c(OC)c(OC)c1 (stereo not given)	-10	1	nt	0	-5	2	nt
O=C(CSc1nnc(CNC(=O)c2cccc(C(F)(F)F)c2)o1)NC1CCCCC1	-3	-1	nt	0	4	-3	nt
CCOC(=O)N1CCN(C(=O)c2ccc(CS(=O)(=O)c3c(Cl)cccc3Cl)o2)CC1	5	0	10	0	603*	-6	0
COc1ccc(S(=O)(=O)NCC2CCC(C(=O)NCC(OC)OC)CC2)cc1 (stereo not given)	1	-4	5	0	-9	-1	nt
O=C(CSc1nc2ccccc2c(=O)[nH]1)Nc1ccc(N2CCOCC2)c(Cl)c1	-4	-9	nt	0	6	7	nt
CCN(Cc1ccccc1)C(=O)c1nn(-c2ccc(OC)cc2)c(=O)c2c1c1ccccc1n2C	-6	37	11	0	-9	-1	nt
Cc1cc(NC(=O)COC(=O)c2cnccn2)ccc1Br	-12	nt	nt	0	19	-4	nt
CCOC(=O)c1nn(-c2ccccc2C)c(=O)c2c(N)scc12	-3	-14	1	0	8	1	nt
COc1c(/C=N/NC(=O)[C@H]2C[C@@H]2c2ccccc2)c(CCN(C)C(C)=O)cc2c1OCO2	-1	12	nt	0	-12	-3	nt
Cc1[nH]c2ccccc2c1/C=N/NC(N)=S	2	-2	nt	0	5	-7	nt
CCC(C(=O)Nc1ccncc1)c1ccccc1 (stereo not given)	-14	-34	-13	0	-8	29	nt
CC(/C=C/c1ccccc1)=N/NC(=O)Cn1nnc(N)n1	-15	7	nt	0	-16	0	nt
COC(=O)C1(Cc2ccc(O)cc2)OC(=O)C(O)=C1c1ccc(O)cc1 (stereo not given)	-7	-22	nt	0	381*	-4	0
O=[N+]([O-])c1ccccc1S(=O)(=O)Nc1ccc(-c2ccc3nncn3n2)cc1	12	2	nt	0	7	-6	nt
O=C(NCc1ccccn1)C1CC(c2ccc(Cl)c(Cl)c2)=NO1 (stereo not given)	nt	-3	2	0	+	-5	0
O=C(CC1Sc2ccccc2NC1=O)Nc1cccnc1 (stereo not given)	-4	-2	4	0	-2	-4	nt
C/C(Cn1cnc([N+](=O)[O-])n1)=N\NC(=O)c1ccc(Br)cc1	-13	41	-20	0	-11	3	nt
COC(=O)[C@H](Cc1ccccc1)NC(=O)NC(C)CCc1ccccc1 (stereo not given in full)	-14	-6	nt	0	871*	-9	0
O=C(N/N=C/c1ccc(Cl)s1)c1ccccc1[N+](=O)[O-]	-5	-15	nt	0	805*	2	1
CC(C)CCCN1CCN=C1Nc1ccccc1	-5	?	nt	0	596*	-1	0
O=C(COc1ccccc1)Nc1ccc(OC(F)(F)C(F)F)c(NC(=O)COc2ccccc2)c1	1	14	-7	0	961*	1	0
O=C(Nc1cc(F)ccc1F)C1CCCO1 (stereo not given)	-8	-8	28	-1	+	2	0
O=[N+]([O-])c1ccccc1NCCNS(=O)(=O)c1ccc(Cl)cc1	9	0	-3	0	1	-5	nt
SMILES	CSC inhib	T cruzi repl	WT yeast gro inh	Efflux pump inh	SUMO Mot1 rescue	Beta cell apopt	Mot1 SUMO dose
O=C1CC(N(CCc2ccccc2)C(=S)Nc2ccccc2)C(=O)N1c1ccc(F)cc1 (stereo not given)	38	53	nt	0	700*	13	0
Cc1ccc(N(CC(=O)NCCc2ccc(Cl)cc2)S(=O)(=O)c2c(C)noc2C)cc1	16	8	nt	0	510*	10	0
COCC(=O)n1nc(-c2ccccc2)nc1NCc1ccc(N(C)C)cc1	6	8	9	0	862*	-2	0
Cc1ccccc1CSc1n[nH]c(NS(=O)(=O)c2ccccc2)n1	4	-1	-3	0	+	-12	0[21 µM]
CCc1ccc(NC(=O)CCn2nc(C)c(S(=O)(=O)N3CCCCC3)c2C)cc1	-3	6	nt	0	-5	0	nt
COc1ccc(-c2c3c(=O)n(C)c(=O)n(C)c3cn2-c2cc(OC)ccc2OC)cc1	7	7	5	0	nt	0	nt
O=C(CSc1nnc(COc2ccccc2Cl)o1)NC(=O)NC1CCCC1	-8	3	33	0	392*	-4	0
CCOC(=O)c1[nH]c2ccccc2c1NC(=O)c1ccc(S(=O)(=O)N(C)C)cc1	-13	-1	8	-1	-7	nt	nt
CCOC(=O)Cn1c(=O)n(Cc2ccco2)c(=O)c2ccc(C(=O)NCCc3ccccc3)cc21	-2	15	4	0	370*	nt	0
Cc1cccc(C=Nc2ccc3c4c(cccc24)CC3)c1O	nt	-9	9	1	212	nt	nt
COc1ccc(Br)cc1CN(C)C(=O)c1cnc(C)cn1	-8	-3	nt	0	7	-3	nt
O=C(c1ccc2c(=O)n(Cc3ccccc3Cl)c(=S)[nH]c2c1)N1CCOCC1	-16	-13	nt	0	422*	4	1
CC(CN1CCCCCC1)C(=O)NN (stereo not given)	-12	-6	-15	0	674*	-3	1
CCOC(=O)c1ccc(N2CN(CCc3ccccc3)CNC2=S)cc1	-6	8	-3	0	-26	0	nt
Cc1cc(NC(=O)/C=C/c2ccco2)ccc1NC(=O)c1ccccc1	13	-94	5	0	432*	6	0
O=c1[nH]c(CN2CCN(CCO)CC2)nc2ccccc12	-5	9	-5	0	587*	-8	0
COc1ccc(C)cc1NC(=O)C12CCC(C)(C(=O)O1)C2(C)C (stereo not given)	4	6	-1	0	461*	0	-1
CC(=O)Nc1cccc(C(=O)OCC(=O)NCc2ccc(F)cc2)c1	2	-9	7	0	453*	0	0
N#C/C(=C\Nc1ccc2c(c1)OCCO2)c1nc(-c2ccccc2)cs1	36	9	8	0	5	-1	nt
O=C(CSc1nnc(CNC(=O)c2ccccc2)o1)NCc1ccco1	2	0	nt	0	800*	-10	0
